Measured values published in ChEMBL document CHEMBL4334447, “Discovery of 4-Aminoquinoline-3-carboxamide Derivatives as Potent Reversible Bruton's Tyrosine Kinase Inhibitors for the Treatment of Rheumatoid Arthritis” (J Med Chem, 2019).
Converted amounts (≈) assume the structure as drawn.

Columns and labels:
[1] = Kinetic aqueous solubility of the compound in pH 7.4 phosphate buffered saline incubated for 24 hrs under shaking condition by HPLC analysis; type: physicochemical; settings: read-out: Kinetic_solubility
How it was run: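 Dry powder shaken 24 h at 25 °C in 0.1 M phosphate buffer, pH 7.4, then filtered through a 0.45 µm membrane. Concentration determined by HPLC against a standard of the compound in DMSO. Mean of three separate assays in triplicate.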

[2] = molecular target: Tyrosine-protein kinase BTK (Homo sapiens, UniProt Q06187); assay: Reversible inhibition of FAM-labeled peptide binding to full-length human N-terminal GST-tagged BTK (2 to 659 residues) expressed in baculovirus infected Sf21 insect cells at preincubated for 10 mins followed by FAM-labeled peptide addition and measured by off-chip mobility shift assay
Sequence of Tyrosine-protein kinase BTK (Q06187 whole entry, the tested form may be a part): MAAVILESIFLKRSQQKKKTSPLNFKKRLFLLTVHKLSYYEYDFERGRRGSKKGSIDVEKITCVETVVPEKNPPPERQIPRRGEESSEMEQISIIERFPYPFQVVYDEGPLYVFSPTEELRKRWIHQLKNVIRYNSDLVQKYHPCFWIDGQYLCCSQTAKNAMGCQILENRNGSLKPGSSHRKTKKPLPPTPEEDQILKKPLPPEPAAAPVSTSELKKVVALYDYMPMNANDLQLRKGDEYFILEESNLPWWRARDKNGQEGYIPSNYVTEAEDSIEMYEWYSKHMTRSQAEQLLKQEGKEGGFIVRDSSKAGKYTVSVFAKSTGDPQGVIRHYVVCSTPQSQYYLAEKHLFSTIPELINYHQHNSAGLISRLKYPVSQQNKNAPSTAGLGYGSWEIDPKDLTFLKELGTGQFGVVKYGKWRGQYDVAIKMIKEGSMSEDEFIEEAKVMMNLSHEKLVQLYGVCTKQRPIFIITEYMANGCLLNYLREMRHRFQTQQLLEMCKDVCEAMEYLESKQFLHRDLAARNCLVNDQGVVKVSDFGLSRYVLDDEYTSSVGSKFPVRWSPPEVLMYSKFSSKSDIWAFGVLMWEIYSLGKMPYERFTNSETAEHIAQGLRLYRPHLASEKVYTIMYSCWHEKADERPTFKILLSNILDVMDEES

solubility kinetic at 24 h [1]: 10.5 µg/mL (≈ 33.1 µM)
IC50 [2]: 72.8 nM
Compound: Cc1cc2cn[nH]c2cc1-c1cccc2c(N)c(C(N)=O)cnc12
